Most compounds without a hit are left out; they make up all but 3.8% or so of the library.
MrgX1 ag = activates human MrgX1 receptor signaling | MrgX1-HEK293 cells, Fluo-4 calcium fluorescence, agonist mode; hits give high values | B-score at 10 µM | 310,000 compounds, 0.44% hits | AID 588627;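 active = calcium response B-score plate-corrected fluorescence ratio at least 3 library SD, with starting fluorescence B-score inside 5 SD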
Target sequence (Q96LB2 whole entry, looked up): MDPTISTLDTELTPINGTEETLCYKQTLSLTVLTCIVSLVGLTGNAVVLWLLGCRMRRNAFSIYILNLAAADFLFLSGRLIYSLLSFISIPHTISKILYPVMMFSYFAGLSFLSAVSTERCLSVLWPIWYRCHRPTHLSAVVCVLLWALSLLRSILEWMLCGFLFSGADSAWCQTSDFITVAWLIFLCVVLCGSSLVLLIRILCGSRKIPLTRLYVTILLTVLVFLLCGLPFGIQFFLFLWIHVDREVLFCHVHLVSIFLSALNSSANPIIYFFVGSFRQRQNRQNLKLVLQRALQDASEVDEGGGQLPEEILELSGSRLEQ
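Material: MrgX1-expressing HEK293 cells; input: 15,000 cells per well; doses: test compound given as first of three sequential additions; schedule: overnight plating before 1 h dye loading; technique: Fluo-4 NW calcium-flux fluorescence, kinetic read; evaluation: baseline-normalised fluorescence change ratio, B-scored; control set: plate-wise positive and negative controls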
MrgX1 antag = blocks BAM8-22 activation of human MrgX1 receptor; Q96LB2; MRGX1-HEK293 calcium flux, Fluo-4, BAM8-22 antagonism; hits give low values; B-score at 10 µM; 310,000 compounds, 1.3% hits;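 active = calcium-response B-score plate-corrected more than 3 library SD below zero, starting fluorescence within 5 deviations, no agonist response on first addition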;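 also: peak minus trough fluorescence over baseline after final BAM8-22 challenge near maximal dose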
RGS4 block = inhibitors of human RGS4; P49798; HEK293 M3R/RGS4 inducible, Fluo-4 calcium flux; hits give high values; triggered by carbachol at its EC20; B-score at 10 µM; 310,000 compounds, 0.45% hits; AID 463165;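 active = B-score, a plate-corrected calcium signal, over three deviations above library mean, with baseline fluorescence within five deviations of library mean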;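 also: RGS4 expression induced by doxycycline in cells with stable M3 receptor; B-score is computed from the integrated fluorescence ratio over baseline after carbachol; higher B-score means a larger calcium signal and so more RGS4 inhibition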
Target sequence (P49798 whole entry, looked up): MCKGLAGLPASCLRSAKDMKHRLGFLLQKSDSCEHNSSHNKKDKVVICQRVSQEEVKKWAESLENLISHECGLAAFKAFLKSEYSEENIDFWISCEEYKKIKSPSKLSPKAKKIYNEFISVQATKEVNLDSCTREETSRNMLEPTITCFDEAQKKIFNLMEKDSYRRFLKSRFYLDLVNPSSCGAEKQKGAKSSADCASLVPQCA
Lipid droplet = modulators of hepatic lipid droplet formation. inhibition, % at 6.5 µM. AML12 mouse hepatocytes, oleate lipid droplets, BODIPY imaging. 240,000 compounds, 0.4% hits. AID 1656;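 active = lipid droplet intensity inhibited by at least 50%, with more than 500 cells counted; inconclusive = wells with under 300 cells, treated as cytotoxic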
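Assay system: AML12 hepatocytes (mouse); Probe or stimulus: oleic acid at 100 µM to induce lipid droplet formation; Dosing: compound at 6.5 µM only; Schedule: compound with oleate, overnight; Detection: fluorescence imaging, 20x objective, two fields per well; Measure: % inhibition of lipid droplet signal.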
MrgX1 PAM = allosterically activates human MrgX1 receptor signaling; Q96LB2; MrgX1-HEK293, Fluo-4 calcium flux, FDSS; hits give high values; B-score at 10 µM; 310,000 compounds, 0.63% hits;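 active = plate-corrected calcium response at least 3 library SD above typical, normal starting fluorescence, not activating the receptor alone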;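 also: compound read alongside a low EC10 to EC30 dose of BAM8-22 agonist; peak minus trough fluorescence over baseline measured at the second addition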
RGS4 act = RGS4 potentiation or activation. HEK293 M3R/inducible RGS4, carbachol calcium flux Fluo4; hits give low values. B-score at 10 µM. 310,000 compounds, 0.92% hits;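 active = B-score of the integrated calcium signal more than 4 SD below the library mean, with starting fluorescence not abnormally high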;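 also: negative B-score means reduced calcium response which marks RGS4 activation or potentiation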
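Reagent: ECmax carbachol challenge; Test system: M3R-expressing HEK293 line, RGS4 induced by doxycycline; Schedule: overnight RGS4 induction, 30 min dye load 37 °C, 20 min compound RT; Detection: calcium dye Fluo4 fluorescence; Read-out: Agonist-evoked peak-minus-minimum fluorescence over baseline, integrated ratio, B score.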
Hep lipid conf = hepatic lipid droplet formation inhibition, confirmed | inhibition, % at 5.2 µM | AML12 mouse hepatocytes, BODIPY lipid droplet imaging; droplets induced with 100 µM oleic acid | 870 compounds, 65% hits | shares compounds with Lipid droplet;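 active = inhibition of lipid droplet metric at least 50%, with more than 300 cells in each of four replicates; inconclusive = wells under 300 cells, flagged as toxic or low count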;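 also: plate controls were DMSO with oleic acid for no effect and 5 µM Triacsin-C for full effect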
AML12 tox img = AML12 hepatocyte cytotoxicity (counter-screen); shares compounds with Lipid droplet; AML12 mouse hepatocytes, DAPI nuclear morphology cytotoxicity imaging; hits give high values; cells fed 100 µM oleate overnight; z-score at 5 µM; 870 compounds, 3% hits; AID 463200; in the data active = z-score above about 6.3;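 also: compound exposure lasted overnight at 37 °C before fixation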
AML12 tox conf = confirmation of cytotoxicity in AML12 mouse hepatocytes; AML12 mouse hepatocyte viability, ATP luminescence; cells loaded with 100 µM oleic acid; cytotoxicity, % at 50 µM; 530 tested, under 10 active; shares compounds with Lipid droplet;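 active = cytotoxicity above 50% in each of four replicates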;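 also: compound exposure lasted overnight at 37 °C before the ATP read; 0% = DMSO-treated cells and 100% = wells with no cells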
Numbers without * were called inactive; i = inactive; ? = inconclusive; nt = not tested or not shown.

SMILES	MrgX1 ag	MrgX1 antag	RGS4 block	Lipid droplet	MrgX1 PAM	RGS4 act	Hep lipid conf	AML12 tox img	others
CCOC(=O)/C(=C/c1ccccc1)NC(=O)c1ccco1	i	i	i	-6	i	i	nt	nt
CC(C)(C)c1cc(NC(=O)Nc2ccc(Cl)cc2Cl)no1	i	i	i	50*	i	i	32	-0.81
CCn1cc(C(=O)NCc2ccc(Cl)cc2)c(=O)c2cc(S(=O)(=O)N(C)C)ccc21	i	i	i	62*	i	i	45	-0.85	AML12 tox conf=19
COc1ccc(C(C#N)N2CCOCC2)cc1 (configuration not stated)	i	i	i	53*	i	i	26	-1.1
Cc1c(Cl)cccc1NC(=O)Nc1cc(C(C)(C)C)on1	i	i	i	47	i	i	nt	nt
Cc1ccc(-c2c(C)nn3c(N4CCOCC4)cc(C)nc23)cc1	i	i	i	71*	i	i	108*	0.36	AML12 tox conf=4
COc1cc(C2NC(=O)NC(O)(C(F)(F)F)C2C(=O)c2ccc(Cl)cc2)ccc1O (configuration not stated)	i	i	nt	nt	i	nt	nt	nt
Cc1c(Cl)cccc1NC(=O)CC1Sc2ccccc2NC1=O (configuration not stated)	i	i	i	2	i	i	nt	nt
CC(O)(C#CCN1CCCCC1)c1ccccc1 (configuration not stated)	i	i	i	-6	i	i	nt	nt
COc1cccc(N=CC=C2OC(C)(C)C(C)(C)O2)c1	i	i	i	66*	i	i	12	-0.37
CCc1ccc(NC(=O)CNC(=O)[C@@H]2Cc3ccccc3CN2C(=O)OC(C)(C)C)cc1	i	i	i	54*	i	i	76*	-0.28	AML12 tox conf=2
COc1ccc(NC(=O)C2=Cc3cccc(OC)c3OC2)cc1	i	i	i	1	i	i	nt	nt
Cc1ccc(NC(=O)Cc2ccc3c(c2)CCCC3)cc1C	i	i	i	53*	i	i	64*	0.49	AML12 tox conf=9
O=C1c2ccccc2C(=O)c2c(Nc3ccc(CCO)cc3)ccc(O)c21	i	i	i	113*	i	i	115*	0.44
Cc1ccc(-c2cc(NC(=O)CSc3n[nH]c(N)n3)n(-c3ccccc3)n2)cc1	i	i	i	-10	i	i	nt	nt
O=C1CCC(=O)N1Cc1c(Cl)cccc1Cl	i	i	i	8	i	i	nt	nt
CCCOc1ncnc2c1[nH]c1ccccc12	i	i	i	nt	i	i	nt	nt
CCOC(=O)C1(CCCc2ccccc2)CCN(C(=O)c2cc(C)nn2CC)CC1	i	i	i	-20	i	i	nt	nt
Cn1c(=O)c(C(=O)COC(=O)c2cc(C3CC3)nc3ccccc23)c(N)n(Cc2ccccc2)c1=O	i	i	nt	55*	i	nt	82*	-0.96
Cc1cccc(Oc2ccc(Cl)cc2N)c1	i	i	i	58*	i	i	29	-0.35
COC(=O)c1cc(C)sc1NC(=O)CSc1ncccn1	i	i	i	-17	i	i	nt	nt
C[C@@H]1CN(C2CCN(Cc3nc(C(c4ccccc4)c4ccccc4)no3)CC2)C[C@H](C)O1	i	i	i	9	i	i	nt	nt
CCN(CC)c1ccc(NC(=O)CCc2nnc3ccc(N4CCCC4)nn23)c(C)c1	i	i	i	72*	i	i	98*	-0.66	AML12 tox conf=13
O=C(Nc1cccc(Cn2cccn2)c1)c1cc2c(s1)CCCC2	i	i	i	55*	i	i	57	-0.11	AML12 tox conf=26
COc1ccc(NC(=O)C2CCCO2)cc1 (configuration not stated)	i	i	i	-16	i	i	nt	nt
SMILES	MrgX1 ag	MrgX1 antag	RGS4 block	Lipid droplet	MrgX1 PAM	RGS4 act	Hep lipid conf	AML12 tox img	others
O=[N+]([O-])c1ccc(-n2cnc3ccccc32)c([N+](=O)[O-])c1	i	i	i	-5	i	i	nt	nt
O=C(Nc1cccc(Br)c1)c1cccc(OC(=S)N2CCOCC2)c1	i	i	i	59*	i	i	95*	0.95	AML12 tox conf=19
Cc1ccc(N2C(N)=C(C#N)C(c3cc(CN4CCOCC4)cs3)C3=C2CC(C)(C)CC3=O)cc1 (configuration not stated)	i	i	i	75*	i	i	87*	0.078	AML12 tox conf=3
COC(=O)Cn1ncc(N(C)Cc2ccccc2)c(Cl)c1=O	i	i	i	-3	i	i	nt	nt
Cn1c(SCc2cccc(F)c2)nnc1-c1ccncc1	i	i	i	-2	i	i	nt	nt
CCOc1ccccc1NC(=O)N1CCCC1C(=O)Nc1ccc(-n2cnnn2)c(C)c1 (configuration not stated)	i	i	i	74*	i	i	97*	0.38	AML12 tox conf=-4
COCCCNC(=O)N1c2ccccc2Sc2ccccc21	i	i	i	-12	i	i	nt	nt
COc1cccc(CNC(=O)C2CCCN(S(=O)(=O)c3c(C)noc3/C=C/N(C)C)C2)c1 (configuration not stated)	i	i	i	74*	i	i	80*	-0.47	AML12 tox conf=13

Screening results from PubChem BioAssay.
